According to article PMC3269312 (International journal of inorganic chemistry, 2011):

Tests used:
ct-DNA [1] = conditions: cited from earlier work
ct-DNA [2] = test: Fluorescence competition experiment with ethidium bromide; type: binding, calf
Summary of the method: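 Ethidium bromide is pre-bound to calf-thymus DNA, and the intercalated adduct is excited near 520 nm. Test compound is added as quencher, and the loss of adduct emission is followed. Relative fluorescence (F0/F) is plotted against quencher concentration per the Stern-Volmer equation, giving the quenching constant.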

Row | Compound | KEB, binding constant of EB to DNA (ct-DNA [1]) [M⁻¹] | KSV, Stern-Volmer quenching constant (ct-DNA [2]; EB-DNA adduct, λex = 520 nm, [EB] = 0.33 μM, [DNA] = 10 μM, 298 K) | apparent binding constant (Kapp) with ct-DNA (ct-DNA [2]; from [complex] at 50% of initial EB-DNA fluorescence, KEB = 1.2 × 10^6 M^−1) [M⁻¹]
1 | CC[n+]1c(-c2ccccc2)c2cc(N)ccc2c2ccc(N)cc21 [EB, ethidium bromide] | 1.2e+06 | – | –
2 | Zn(acnTSC)2Cl2 [Complex 1] | – | (7.48 ± 0.29) × 10^3 M^−1 | 3530
